# Reference: ChEMBL document CHEMBL2034978, “Synthesis and evaluation of curcumin-related compounds for anticancer activity” (Eur J Med Chem, 2012)
# Activity calls are given as the source filed them. No cut-off for these calls is given here.
# Assays:
# PANC-1 [1] = assay: Cytotoxicity against human PANC1 cells after 72 hrs by MTT assay; format: functional, cell-based; settings: PANC-1, 72 h
# Outline: (§1)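 Seeded at 0.2 × 10⁵ cells/ml, grown 24 h, then exposed 72 h to a range of concentrations (upper limit 30). MTT read-out: formazan dissolved in DMSO, absorbance at 540 nm, growth expressed as percent of DMSO-treated cells.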
# PC-3 [2] = assay: Cytotoxicity against human PC3 cells after 72 hrs by MTT assay; format: functional, cell-based; settings: PC-3, 72 h; outline: as §1
# HT-29 [3] = assay: Cytotoxicity against human HT-29 cells after 72 hrs by MTT assay; format: functional, cell-based; settings: HT-29, 72 h; outline: as §1
# PANC-1 [4] = assay: Ratio of curcumin IC50 to compound IC50 for human PANC1 cells; format: functional
# Outline: (§2)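 Curcumin served as positive control in each incubation, with its growth-inhibition data averaged across experiments.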
# PC-3 [5] = assay: Ratio of curcumin IC50 to compound IC50 for human PC3 cells; format: functional; outline: as §2
# HT-29 [6] = assay: Ratio of curcumin IC50 to compound IC50 for human HT-29 cells; format: functional; outline: as §2
# PC-3 [7] = assay: Induction of apoptosis in human PC3 cells at <1 uM after 96 hrs by morphology analysis; format: functional, cell-based
# [8] = target: Mitogen-activated protein kinase; ERK1/ERK2 (Homo sapiens) (UniProt P27361+P28482); assay: Inhibition of ERK1/2 phosphorylation in human PC3 cells at 0.5 uM after 24 hrs by Western blotting relative to beta-actin; format: cell-based; settings: PC-3
# Outline: (§3)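 PC-3 cells were seeded at 1 × 10⁵ cells/ml in 100 mm dishes, grown 24 h, then treated 24 h. Cells were lysed in Tris-HCl pH 7.4 buffer containing NaF, pyrophosphate, orthovanadate and Triton X-100, and lysates cleared at 12,000×g. Blots on PVDF were probed with anti-phospho-Akt or anti-phospho-Erk1/2, detected by ECL, quantified by optical density and normalized to β-actin.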
# PC-3 [9] = assay: Inhibition of Akt phosphorylation in human PC3 cells at 0.5 uM after 24 hrs by Western blotting relative to beta-actin; format: cell-based; outline: as §3
# Mitogen-activated protein kinase; ERK1/ERK2 (Homo sapiens), sequence (P27361 whole entry, looked up): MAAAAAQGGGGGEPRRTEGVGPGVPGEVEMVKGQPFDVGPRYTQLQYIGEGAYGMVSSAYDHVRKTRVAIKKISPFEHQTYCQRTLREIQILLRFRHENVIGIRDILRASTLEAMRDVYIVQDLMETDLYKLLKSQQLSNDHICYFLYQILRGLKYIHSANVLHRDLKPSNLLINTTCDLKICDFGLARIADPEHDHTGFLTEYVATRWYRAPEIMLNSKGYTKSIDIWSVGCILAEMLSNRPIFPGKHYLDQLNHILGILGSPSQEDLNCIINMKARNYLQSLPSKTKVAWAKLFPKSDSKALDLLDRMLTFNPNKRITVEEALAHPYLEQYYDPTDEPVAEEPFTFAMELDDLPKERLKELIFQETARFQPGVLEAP
# Mitogen-activated protein kinase; ERK1/ERK2 (Homo sapiens), sequence (P28482 whole entry, looked up): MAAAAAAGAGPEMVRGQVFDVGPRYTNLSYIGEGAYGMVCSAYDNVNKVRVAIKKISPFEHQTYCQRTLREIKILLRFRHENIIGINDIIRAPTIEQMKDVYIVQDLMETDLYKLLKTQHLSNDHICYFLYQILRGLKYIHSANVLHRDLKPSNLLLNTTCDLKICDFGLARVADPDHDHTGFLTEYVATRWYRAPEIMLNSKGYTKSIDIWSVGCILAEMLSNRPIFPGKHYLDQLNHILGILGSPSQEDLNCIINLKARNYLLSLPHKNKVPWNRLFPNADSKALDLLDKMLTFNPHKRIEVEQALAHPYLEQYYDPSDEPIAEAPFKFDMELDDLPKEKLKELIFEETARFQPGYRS
inhibition [8],Compound,IC50 (PANC-1 [1]),IC50 (PC-3 [2]),IC50 (HT-29 [3]),Ratio IC50 (PANC-1 [4]),Ratio IC50 (PC-3 [5]),Ratio IC50 (HT-29 [6]),Activity (PC-3 [7]),inhibition (PC-3 [9])
–,O=C1/C(=C/c2ccsc2)CCC/C1=C\c1ccsc1,17.4 µM,14.6 µM,17.3 µM,–,–,–,–,–
–,COc1ccc(/C=C/C(=O)/C=C/c2ccc(OC)c(OC)c2OC)c(OC)c1OC,9.22 µM,5.93 µM,5.09 µM,–,–,–,–,–
–,COc1ccc(/C=C2\CCC/C(=C\c3ccc(OC)cc3)C2=O)cc1,15.9 µM,12.3 µM,13.7 µM,–,–,–,–,–
–,O=C1/C(=C/c2ccc(Br)cc2)CCC/C1=C\c1ccc(Br)cc1,12.2 µM,13.6 µM,9.19 µM,–,–,–,–,–
–,O=C1/C(=C/c2ccncc2)CCC/C1=C\c1ccncc1,2.18 µM,2.12 µM,2.35 µM,–,–,–,–,–
–,COc1ccc(/C=C2\CC/C(=C\c3ccc(OC)c(OC)c3)C2=O)cc1OC,13.7 µM,9.3 µM,13.5 µM,–,–,–,–,–
–,COc1ccc(/C=C2\CCC/C(=C\c3ccc(OC)c(OC)c3OC)C2=O)c(OC)c1OC,11.6 µM,8.22 µM,7.14 µM,–,–,–,–,–
–,O=C1/C(=C/c2ccc(Br)cc2)CNC/C1=C\c1ccc(Br)cc1,2.06 µM,1.95 µM,4.13 µM,–,–,–,–,–
Active,COc1cc(C=C2CSCC(=Cc3cc(OC)c(OC)c(OC)c3)C2=O)cc(OC)c1OC,0.7 µM,0.28 µM,0.26 µM,34,69,72,Active,inactive
–,O=C1/C(=C/c2ccc(F)cc2)CC/C1=C\c1ccc(F)cc1,19.7 µM,19 µM,14.4 µM,–,–,–,–,–
–,COc1ccc(/C=C2\CC/C(=C\c3ccc(OC)c(OC)c3OC)C2=O)c(OC)c1OC,22.7 µM,18.7 µM,19.8 µM,–,–,–,–,–
–,COc1cc(/C=C2\CC/C(=C\c3cc(OC)c(OC)c(OC)c3)C2=O)cc(OC)c1OC,18.8 µM,16.4 µM,12.7 µM,–,–,–,–,–
–,O=C1/C(=C/c2ccc(O)cc2)CC/C1=C\c1ccc(O)cc1,> 30 µM,22.9 µM,21.4 µM,–,–,–,–,–
–,COc1ccc(/C=C/C(=O)/C=C/c2ccc(OC)cc2)cc1,14 µM,11.2 µM,11.3 µM,–,–,–,–,–
–,COc1ccc(C=C2CSCC(=Cc3ccc(OC)c(OC)c3OC)C2=O)c(OC)c1OC,4.71 µM,3.78 µM,2.89 µM,–,–,–,–,–
–,O=C1/C(=C/c2ccsc2)CC/C1=C\c1ccsc1,27.9 µM,23 µM,19.7 µM,–,–,–,–,–
–,O=C1/C(=C/c2ccncc2)CSC/C1=C\c1ccncc1,1.14 µM,0.7 µM,1.29 µM,–,–,–,–,–
Active,COc1cc(/C=C2\COC/C(=C\c3cc(OC)c(OC)c(OC)c3)C2=O)cc(OC)c1OC,0.52 µM,0.27 µM,0.16 µM,46,72,117,Active,Active
–,COc1cc(/C=C2\CCC/C(=C\c3cc(OC)c(O)c(OC)c3)C2=O)cc(OC)c1O,2.63 µM,4.14 µM,2.7 µM,–,–,–,–,–
–,O=C1/C(=C/c2ccccn2)COC/C1=C\c1ccccn1,3.24 µM,1.88 µM,3.28 µM,–,–,–,–,–
–,O=C1/C(=C/c2cccnc2)CC/C1=C\c1cccnc1,6.22 µM,6.97 µM,5.54 µM,–,–,–,–,–
inactive,COc1cc(/C=C/C(=O)CC(=O)/C=C/c2ccc(O)c(OC)c2)ccc1O [CURCUMIN],23.7 µM,19.4 µM,18.7 µM,–,–,–,inactive,inactive
–,O=C(/C=C/c1ccc(O)cc1)/C=C/c1ccc(O)cc1,13.6 µM,9.68 µM,9.38 µM,–,–,–,–,–
–,O=C1/C(=C/c2ccsc2)COC/C1=C\c1ccsc1,10.8 µM,6.59 µM,8.94 µM,–,–,–,–,–
–,COc1cc(C=C2CSCC(=Cc3cc(OC)c(O)c(OC)c3)C2=O)cc(OC)c1O,2.2 µM,1.13 µM,1.73 µM,–,–,–,–,–
–,O=C1/C(=C/c2cccnc2)COC/C1=C\c1cccnc1,0.98 µM,2.21 µM,1.81 µM,–,–,–,–,–
–,COc1cc(/C=C2\CCC/C(=C\c3cc(OC)c(OC)c(OC)c3)C2=O)cc(OC)c1OC,9.66 µM,6.17 µM,4.23 µM,–,–,–,–,–
–,COc1ccc(/C=C2\CC/C(=C\c3ccc(OC)cc3)C2=O)cc1,> 30 µM,25.8 µM,23 µM,–,–,–,–,–
–,O=C1/C(=C/c2ccc(Cl)cc2)CNC/C1=C\c1ccc(Cl)cc1,3.73 µM,3.63 µM,6.33 µM,–,–,–,–,–
–,COc1ccc(/C=C2\COC/C(=C\c3ccc(OC)cc3)C2=O)cc1,7.63 µM,6.12 µM,6.05 µM,–,–,–,–,–
